Reference: ChEMBL document CHEMBL4130637, “25 S-Adamantyl-23-yne-26,27-dinor-1α,25-dihydroxyvitamin D3: Synthesis, Tissue Selective Biological Activities, and X-ray Crystal Structural Analysis of Its Vitamin D Receptor Complex” (J Med Chem, 2018)
Activity calls are given as the source filed them. The calls are words filed in the database; no cut-off is given here.

Columns and labels:
[1] = Stability in human MG63 cells assessed as parent compound remaining at 1 uM after 24 hrs by HPLC analysis; format: ADME, cell-based, MG-63; settings: read-out: Stability
How it was run: (§1)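 MG63 cells cultured with compound (1 µM) in medium containing 10% FBS. Uptake sampled at 5 and 10 min, stability after 24 h of culture. Compound levels in cells and medium determined by HPLC.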

[2] = Drug degradation in human MG63 cells at 1 uM after 24 hrs by HPLC analysis; format: ADME, cell-based, MG-63; settings: read-out: Drug degradation; how it was run: as §1
[3] = Drug uptake in human MG63 cells at 1 uM after 10 mins by HPLC analysis; format: ADME, cell-based; settings: mg-63, 10 min; how it was run: as §1
[4] = Drug uptake in human MG63 cells at 1 uM after 5 mins by HPLC analysis; format: ADME, cell-based; settings: mg-63, 5 min; how it was run: as §1
[5] = biological target: T1, Vitamin D3 receptor (Homo sapiens) (UniProt P11473); test: Agonist activity at VDR in human MG63 cells assessed as increase in OCN gene expression at 100 nM after 24 hrs by RT-PCR method relative to 1,25(OH)2D3; format: cell-based
T1 sequence (whole entry): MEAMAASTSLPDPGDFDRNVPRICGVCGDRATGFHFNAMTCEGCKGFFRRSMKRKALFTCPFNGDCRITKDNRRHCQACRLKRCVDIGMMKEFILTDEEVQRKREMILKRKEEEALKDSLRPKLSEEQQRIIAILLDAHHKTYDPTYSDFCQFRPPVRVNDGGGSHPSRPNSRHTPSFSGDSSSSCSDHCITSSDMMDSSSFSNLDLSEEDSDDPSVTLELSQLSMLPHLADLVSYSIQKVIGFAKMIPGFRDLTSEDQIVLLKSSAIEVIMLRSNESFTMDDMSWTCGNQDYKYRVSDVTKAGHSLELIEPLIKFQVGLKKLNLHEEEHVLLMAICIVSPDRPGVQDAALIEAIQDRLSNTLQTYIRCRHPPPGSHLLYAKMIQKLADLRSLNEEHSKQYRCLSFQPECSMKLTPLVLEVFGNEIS
How it was run: (§2)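 Cells treated with ligand at 100 nM for 24 h. mRNA of the target gene measured by reverse transcription and quantitative real-time PCR. Expression given as percentage of that induced by an equal concentration of 1,25(OH)2D3. Significance tested versus vehicle control.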

[6] = biological target: T1, Vitamin D3 receptor (Homo sapiens); test: Agonist activity at VDR in human U937 cells assessed as increase in CYP24A1 gene expression at 100 nM after 24 hrs by RT-PCR method relative to 1,25(OH)2D3; format: cell-based; how it was run: as §2
[7] = biological target: T1, Vitamin D3 receptor (Homo sapiens); test: Agonist activity at VDR in human U937 cells assessed as increase in CAMP gene expression at 100 nM after 24 hrs by RT-PCR method relative to 1,25(OH)2D3; format: cell-based; how it was run: as §2
[8] = biological target: T1, Vitamin D3 receptor (Homo sapiens); test: Agonist activity at VDR in HEK293 cells assessed as increase in CYP24A1 gene expression at 100 nM after 24 hrs by RT-PCR method relative to 1,25(OH)2D3; format: cell-based; how it was run: as §2
[9] = biological target: T1, Vitamin D3 receptor (Homo sapiens); test: Displacement of [26,27-Methyl-3H]-1,25(OH)2D3 from recombinant human GST-tagged VDR LBD (140 to 427 residues) expressed in Escherichia coli BL21 preincubated for 30 mins followed by radioligand addition measured after 20 hrs relative to 1,25(OH)2D3
How it was run: (§3)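 GST-VDR fusion protein incubated with [3H]1,25(OH)2D3 plus unlabeled competitor over a range of concentrations. Values are means ± standard deviations of triplicate assays.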

[10] = biological target: T1, Vitamin D3 receptor (Homo sapiens); test: Agonist activity at VDR in human SW480 cells assessed as increase in CYP24A1 gene expression at 100 nM after 24 hrs by RT-PCR method relative to 1,25(OH)2D3; format: cell-based; how it was run: as §2
[11] = biological target: T1, Vitamin D3 receptor (Homo sapiens); test: Agonist activity at VDR in human HaCaT cells assessed as increase in CYP24A1 gene expression at 100 nM after 24 hrs by RT-PCR method relative to 1,25(OH)2D3; format: cell-based; how it was run: as §2
[12] = biological target: T2, Vitamin D3 receptor (Homo sapiens, UniProt P11473); test: Displacement of [26,27-Methyl-3H]-1,25(OH)2D3 from recombinant human GST-tagged VDR LBD (140 to 427 residues) expressed in Escherichia coli BL21 preincubated for 30 mins followed by radioligand addition measured after 20 hrs; how it was run: as §3
T2 sequence (P11473 whole entry): T1 sequence (whole entry)

[13] = biological target: T2, Vitamin D3 receptor; test: Transactivation of VDR (unknown origin) expressed in HEK293 cells harboring TK-Spp X 3-LUC reporter plasmid after 24 hrs by luciferase reporter gene assay; format: cell-based
How it was run: (§4)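 HEK293 cells transfected with pCMX-VDR and TKSpp × 3-LUC reporter. Cells treated with vehicle or ligand at 10-14 M to 10^-8 M for 24 h, then harvested. Luciferase activity assayed alongside β-galactosidase activity.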

[14] = biological target: T2, Vitamin D3 receptor; test: Transactivation of VP16-tagged VDR (unknown origin) expressed in HEK293 cells harboring pCMX-GAL4-RXRalpha and MH100(UAS) X 4tk-LUC reporter plasmid assessed as increase in interaction with RXRalpha by […] reporter gene based mammalian two-hybrid assay; format: cell-based
[15] = biological target: T2, Vitamin D3 receptor; test: Transrepression of VP16-tagged VDR (unknown origin) expressed in HEK293 cells harboring pCMX-GAL4-NCoR and MH100(UAS) X 4tk-LUC reporter plasmid assessed as increase in NCoR recruitment by […] reporter gene based mammalian two-hybrid assay; format: cell-based
[16] = biological target: T2, Vitamin D3 receptor; test: Transactivation of VP16-tagged VDR (unknown origin) expressed in HEK293 cells harboring pCMX-GAL4-SRC-1 and MH100(UAS) X 4tk-LUC reporter plasmid assessed as increase in SRC-1 recruitment by […] reporter gene based mammalian two-hybrid assay; format: cell-based
[17] = biological target: T1, Vitamin D3 receptor (Homo sapiens); test: Agonist activity at VDR in human MG63 cells assessed as increase in CYP24A1 gene expression at 100 nM after 24 hrs by RT-PCR method relative to 1,25(OH)2D3; format: cell-based; how it was run: as §2
[18] = biological target: T1, Vitamin D3 receptor (Homo sapiens); test: Transactivation of VDR (unknown origin) expressed in HEK293 cells harboring TK-Spp X 3-LUC reporter plasmid after 24 hrs by luciferase reporter gene assay relative to control; format: cell-based; how it was run: as §4
[19] = biological target: T1, Vitamin D3 receptor (Homo sapiens); test: Transactivation of VDR (unknown origin) expressed in HEK293 cells harboring TK-Spp X 3-LUC reporter plasmid after 24 hrs by luciferase reporter gene assay relative to 1,25(OH)2D3; format: cell-based; how it was run: as §4
[20] = biological target: T1, Vitamin D3 receptor (Homo sapiens); test: Agonist activity at VDR in human SW480 cells assessed as increase in TRPV6 gene expression at 100 nM after 24 hrs by RT-PCR method relative to 1,25(OH)2D3; format: cell-based; how it was run: as §2
[21] = biological target: T1, Vitamin D3 receptor (Homo sapiens); test: Agonist activity at VDR in human HaCaT cells assessed as increase in CAMP gene expression at 100 nM after 24 hrs by RT-PCR method relative to 1,25(OH)2D3; format: cell-based; how it was run: as §2
[22] = biological target: T1, Vitamin D3 receptor (Homo sapiens); test: Agonist activity at VDR in human SW480 cells assessed as increase in E-cadherin gene expression at 100 nM after 24 hrs by RT-PCR method relative to 1,25(OH)2D3; format: cell-based; how it was run: as §2

Row | Compound | remaining at 24 h, 1 µM [1] [%] | Drug uptake [3] [%] | Drug uptake [4] [%] | Activity [5] | Activity [6] | Activity [7] | Activity [8] | inhibition [9] [%] | Activity [10] | Activity [11] | IC50 [12] [nM] | EC50 [13] [nM] | EC50 [14] [nM] | IC50 [15] [nM] | EC50 [16] [nM] | Activity [17] | Activity [18] [%] | Emax [19] [%] | also measured
1 | C=C1/C(=C\C=C2/CCC[C@]3(C)[C@@H]([C@H](C)CCCC(C)(C)O)CC[C@@H]23)C[C@@H](O)C[C@@H]1O [CALCITRIOL] | 70 | 2.3 | 3.4 |  |  |  |  |  |  |  |  |  |  |  |  |  |  |  | metabolised at 24 h, 1 µM [2]: 30%
2 | C=C1/C(=C\C=C2/CCC[C@]3(C)[C@@H]([C@H](C)CC#C[C@H](O)C45CC6CC(CC(C6)C4)C5)CC[C@@H]23)C[C@@H](O)C[C@@H]1O | 90 | 9.5 | 6.9 | Active | Active | Active | Active | 4 | Active | Active | 3.13 | > 5.69 | > 1.2 | 1.75 | > 3.2 | Active |  |  | 
3 | C=C1/C(=C\C=C2/CCC[C@]3(C)[C@@H]([C@H](C)CC#C[C@@H](O)C45CC6CC(CC(C6)C4)C5)CC[C@@H]23)C[C@@H](O)C[C@@H]1O | 49 | 6 | 3.1 | 64% | 54% | 96% | 160% | 50 | 8% | 7% | 0.24 | 0.03 | > 0.14 | 0.09 | > 1.2 | 44% | 90 | 87 | Activity [20]: 22%; Activity [21]: 24%; Activity [22]: 12%
4 | C=C1[C@H](O)CC(=C/C=C2\CCC[C@]3(C)[C@@H]([C@H](C)CC#C[C@@H](O)C45CC6CC(CC(C6)C4)C5)CC[C@@H]23)C[C@H]1O | 43 | 9.7 | 6.1 |  | 85% |  | 100% |  | 50% | 30% |  |  |  |  |  | 58% | 170 | 81 | 
